In ChEMBL document CHEMBL1138533 (Antimicrob Agents Chemother, 2007):

Assays:
Format in all cases: ADME, organism-based
[1] = Unbound drug concentration in beta lactamase-positive Haemophilus influenzae pharmacokinetic simulation model dosed as amoxicillin-clavulanic acid at simulated human serum concentration of 2000/125 mg, po bid after 8 hrs; conditions: in vivo
Method in brief: (§1)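 Two-compartment hollow-fibre dynamic model at 37°C, Haemophilus test medium; total or free serum profiles of oral bid regimens simulated over 48 h by computer-controlled peristaltic dilution. […] Parameters from noncompartmental analysis: Cmax/Tmax observed, AUC0-24 by linear-log trapezoidal rule. Triplicate.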

[2] = Drug concentration in beta lactamase-negative Haemophilus influenzae pharmacokinetic simulation model dosed as amoxicillin-clavulanic acid at simulated human serum concentration of 2000/125 mg, po bid after 2 hrs; conditions: in vivo
[3] = fTmax in beta lactamase-negative Haemophilus influenzae pharmacokinetic simulation model dosed as amoxicillin-clavulanic acid at simulated human serum concentration of 2000/125 mg, po bid after 48 hrs; conditions: read-out: fTmax; method in brief: as §1
[4] = Unbound drug concentration in beta lactamase-negative Haemophilus influenzae pharmacokinetic simulation model dosed as amoxicillin-clavulanic acid at simulated human serum concentration of 2000/125 mg, po bid after 4 hrs; method in brief: as §1
[5] = Drug concentration in beta lactamase-negative Haemophilus influenzae pharmacokinetic simulation model dosed as amoxicillin-clavulanic acid at simulated human serum concentration of 2000/125 mg, po bid after 10 hrs; conditions: in vivo
[6] = Half life in beta lactamase-negative Haemophilus influenzae pharmacokinetic simulation model dosed as amoxicillin-clavulanic acid at simulated human serum concentration of 2000/125 mg, po bid after 48 hrs
[7] = Unbound drug concentration in beta lactamase-positive Haemophilus influenzae pharmacokinetic simulation model dosed as amoxicillin-clavulanic acid at simulated human serum concentration of 2000/125 mg, po bid after 12 hrs; conditions: in vivo; method in brief: as §1
[8] = Drug concentration in beta lactamase-positive Haemophilus influenzae pharmacokinetic simulation model dosed as amoxicillin-clavulanic acid at simulated human serum concentration of 2000/125 mg, po bid after 10 hrs
[9] = Cmax in beta lactamase-negative Haemophilus influenzae pharmacokinetic simulation model dosed as amoxicillin-clavulanic acid at simulated human serum concentration of 2000/125 mg, po bid after 48 hrs
[10] = Unbound drug concentration in beta lactamase-negative Haemophilus influenzae pharmacokinetic simulation model dosed as amoxicillin-clavulanic acid at simulated human serum concentration of 2000/125 mg, po bid after 1 hr; method in brief: as §1
[11] = Tmax in beta lactamase-negative Haemophilus influenzae pharmacokinetic simulation model dosed as amoxicillin-clavulanic acid at simulated human serum concentration of 2000/125 mg, po bid after 48 hrs; method in brief: as §1
[12] = Drug concentration in beta lactamase-positive Haemophilus influenzae pharmacokinetic simulation model dosed as amoxicillin-clavulanic acid at simulated human serum concentration of 2000/125 mg, po bid after 4 hrs; conditions: in vivo
[13] = fCmax in beta lactamase-negative Haemophilus influenzae pharmacokinetic simulation model dosed as amoxicillin-clavulanic acid at simulated human serum concentration of 2000/125 mg, po bid after 48 hrs; conditions: in vivo; method in brief: as §1
[14] = Unbound drug concentration in beta lactamase-positive Haemophilus influenzae pharmacokinetic simulation model dosed as amoxicillin-clavulanic acid at simulated human serum concentration of 2000/125 mg, po bid after 10 hrs; conditions: in vivo; method in brief: as §1
[15] = fAUC (0 to 24 hrs) in beta lactamase-negative Haemophilus influenzae pharmacokinetic simulation model dosed as amoxicillin-clavulanic acid at simulated human serum concentration of 2000/125 mg, po bid after 48 hrs; conditions: in vivo; method in brief: as §1
[16] = Unbound drug concentration in beta lactamase-negative Haemophilus influenzae pharmacokinetic simulation model dosed as amoxicillin-clavulanic acid at simulated human serum concentration of 2000/125 mg, po bid after 12 hrs; method in brief: as §1
[17] = Unbound drug concentration in beta lactamase-negative Haemophilus influenzae pharmacokinetic simulation model dosed as amoxicillin-clavulanic acid at simulated human serum concentration of 2000/125 mg, po bid after 6 hrs; method in brief: as §1
[18] = Cmax in beta lactamase-positive Haemophilus influenzae pharmacokinetic simulation model dosed as amoxicillin-clavulanic acid at simulated human serum concentration of 2000/125 mg, po bid after 48 hrs
[19] = Drug concentration in beta lactamase-negative Haemophilus influenzae pharmacokinetic simulation model dosed as amoxicillin-clavulanic acid at simulated human serum concentration of 2000/125 mg, po bid after 1 hr
[20] = Unbound drug concentration in beta lactamase-positive Haemophilus influenzae pharmacokinetic simulation model dosed as amoxicillin-clavulanic acid at simulated human serum concentration of 2000/125 mg, po bid after 1 hr; method in brief: as §1
[21] = Unbound drug concentration in beta lactamase-negative Haemophilus influenzae pharmacokinetic simulation model dosed as amoxicillin-clavulanic acid at simulated human serum concentration of 2000/125 mg, po bid after 3 hrs; method in brief: as §1
[22] = Unbound drug concentration in beta lactamase-negative Haemophilus influenzae pharmacokinetic simulation model dosed as amoxicillin-clavulanic acid at simulated human serum concentration of 2000/125 mg, po bid after 2 hrs; method in brief: as §1
[23] = Drug concentration in beta lactamase-positive Haemophilus influenzae pharmacokinetic simulation model dosed as amoxicillin-clavulanic acid at simulated human serum concentration of 2000/125 mg, po bid after 6 hrs; conditions: in vivo
[24] = Unbound drug concentration in beta lactamase-negative Haemophilus influenzae pharmacokinetic simulation model dosed as amoxicillin-clavulanic acid at simulated human serum concentration of 2000/125 mg, po bid after 8 hrs; method in brief: as §1
[25] = AUC (0 to 24 hrs) in beta lactamase-positive Haemophilus influenzae pharmacokinetic simulation model dosed as amoxicillin-clavulanic acid at simulated human serum concentration of 2000/125 mg, po bid after 48 hrs
[26] = Unbound drug concentration in beta lactamase-negative Haemophilus influenzae pharmacokinetic simulation model dosed as amoxicillin-clavulanic acid at simulated human serum concentration of 2000/125 mg, po bid after 10 hrs; method in brief: as §1
[27] = Unbound drug concentration in beta lactamase-positive Haemophilus influenzae pharmacokinetic simulation model dosed as amoxicillin-clavulanic acid at simulated human serum concentration of 2000/125 mg, po bid after 6 hrs; conditions: in vivo; method in brief: as §1
[28] = Unbound drug concentration in beta lactamase-positive Haemophilus influenzae pharmacokinetic simulation model dosed as amoxicillin-clavulanic acid at simulated human serum concentration of 2000/125 mg, po bid after 3 hrs; conditions: in vivo; method in brief: as §1
[29] = AUC (0 to 24 hrs) in beta lactamase-negative Haemophilus influenzae pharmacokinetic simulation model dosed as amoxicillin-clavulanic acid at simulated human serum concentration of 2000/125 mg, po bid after 48 hrs
[30] = Drug concentration in beta lactamase-positive Haemophilus influenzae pharmacokinetic simulation model dosed as amoxicillin-clavulanic acid at simulated human serum concentration of 2000/125 mg, po bid after 3 hrs; conditions: in vivo
[31] = Drug concentration in beta lactamase-positive Haemophilus influenzae pharmacokinetic simulation model dosed as amoxicillin-clavulanic acid at simulated human serum concentration of 2000/125 mg, po bid after 12 hrs; conditions: in vivo
[32] = Unbound drug concentration in beta lactamase-positive Haemophilus influenzae pharmacokinetic simulation model dosed as amoxicillin-clavulanic acid at simulated human serum concentration of 2000/125 mg, po bid after 1.5 hr; method in brief: as §1
[33] = Unbound drug concentration in beta lactamase-positive Haemophilus influenzae pharmacokinetic simulation model dosed as amoxicillin-clavulanic acid at simulated human serum concentration of 2000/125 mg, po bid after 4 hrs; method in brief: as §1
[34] = Half life of free unbound fraction in beta lactamase-negative Haemophilus influenzae pharmacokinetic simulation model dosed as amoxicillin-clavulanic acid at simulated human serum concentration of 2000/125 mg, po bid after 48 hrs; conditions: read-out: ft1/2 (converted)
[35] = Drug concentration in beta lactamase-positive Haemophilus influenzae pharmacokinetic simulation model dosed as amoxicillin-clavulanic acid at simulated human serum concentration of 2000/125 mg, po bid after 1 hr; conditions: in vivo
[36] = Unbound drug concentration in beta lactamase-negative Haemophilus influenzae pharmacokinetic simulation model dosed as amoxicillin-clavulanic acid at simulated human serum concentration of 2000/125 mg, po bid after 1.5 hr; method in brief: as §1
[37] = fCmax in beta lactamase-positive Haemophilus influenzae pharmacokinetic simulation model dosed as amoxicillin-clavulanic acid at simulated human serum concentration of 2000/125 mg, po bid after 48 hrs; conditions: in vivo; method in brief: as §1
[38] = Unbound drug concentration in beta lactamase-positive Haemophilus influenzae pharmacokinetic simulation model dosed as amoxicillin-clavulanic acid at simulated human serum concentration of 2000/125 mg, po bid after 2 hrs; conditions: in vivo; method in brief: as §1
[39] = fAUC (0 to 24 hrs) in beta lactamase-positive Haemophilus influenzae pharmacokinetic simulation model dosed as amoxicillin-clavulanic acid at simulated human serum concentration of 2000/125 mg, po bid after 48 hrs; conditions: in vivo; method in brief: as §1
[40] = Protein binding in beta lactamase-negative Haemophilus influenzae pharmacokinetic simulation model dosed as amoxicillin-clavulanic acid at simulated human serum concentration of 2000/125 mg, po bid after 48 hrs; conditions: read-out: PB (converted)
[41] = Drug concentration in beta lactamase-negative Haemophilus influenzae pharmacokinetic simulation model dosed as amoxicillin-clavulanic acid at simulated human serum concentration of 2000/125 mg, po bid after 3 hrs; conditions: in vivo

`CC1(C)S[C@@H]2[C@H](NC(=O)[C@H](N)c3ccc(O)cc3)C(=O)N2[C@H]1C(=O)O` [AMOXICILLIN] gave a Drug uptake [1] of less than 0.03 µg/mL, a Drug uptake [2] of 15.5 µg/mL and a Tmax [3] of 1.5 h. The Drug uptake [4] was 8.2 µg/mL, the Drug uptake [5] was 0.8 µg/mL and the half-life [6] was 1.3 h. The Drug uptake [7] was less than 0.03 µg/mL, the Drug uptake [8] was less than 0.03 µg/mL and the Cmax [9] was 17200 ng/mL. The Drug uptake [10] was 10.4 µg/mL, the Tmax [11] was 1.5 h and the Drug uptake [12] was 5.5 µg/mL. The fCmax [13] was 13.6 µg/mL, the Drug uptake [14] was less than 0.03 µg/mL and the fAUC [15] was 60700 ng·h/mL. For the same compound, the Drug uptake [16] was 0.3 µg/mL, the Drug uptake [17] was 5 µg/mL and the Cmax [18] was 17400 ng/mL. It also gave a Drug uptake [19] of 11.6 µg/mL, a Drug uptake [20] of 9.9 µg/mL and a Drug uptake [21] of 10.1 µg/mL. It also gave a Drug uptake [22] of 11.8 µg/mL, a Drug uptake [23] of 2.1 µg/mL and a Drug uptake [24] of 1.7 µg/mL. The AUC at 24 h [25] was 48700 ng·h/mL, the Drug uptake [26] was 0.6 µg/mL and the Drug uptake [27] was less than 0.03 µg/mL. For the same compound, the Drug uptake [28] was 2.9 µg/mL, the AUC at 24 h [29] was 73100 ng·h/mL and the Drug uptake [30] was 10.5 µg/mL. The Drug uptake [31] was less than 0.03 µg/mL, the Drug uptake [32] was 13.3 µg/mL and the Drug uptake [33] was 0.8 µg/mL. It also gave a half-life [34] of 1.4 h, a Drug uptake [35] of 11.6 µg/mL and a Drug uptake [36] of 13.6 µg/mL. For the same compound, the fCmax [37] was 13.3 µg/mL, the Drug uptake [38] was 7.8 µg/mL and the fAUC [39] was 22500 ng·h/mL.

For `O=C(O)[C@H]1/C(=C/CO)O[C@@H]2CC(=O)N21` [CLAVULANIC ACID], the Drug uptake [1] was less than 0.03 µg/mL, the Drug uptake [2] was 1.4 µg/mL and the fraction unbound at 48 h [40] was 0.75. For the same compound, the Tmax [3] was 1.5 h, the Drug uptake [41] was 0.7 µg/mL and the Drug uptake [4] was 0.2 µg/mL. For the same compound, the Drug uptake [5] was less than 0.03 µg/mL, the half-life [6] was 1 h and the Drug uptake [7] was less than 0.03 µg/mL. For the same compound, the Drug uptake [8] was less than 0.03 µg/mL, the Cmax [9] was 2100 ng/mL and the Drug uptake [10] was 0.9 µg/mL. For the same compound, the Tmax [11] was 1.5 h, the Drug uptake [12] was 0.4 µg/mL and the fCmax [13] was 1.5 µg/mL. For the same compound, the Drug uptake [14] was less than 0.03 µg/mL, the fAUC [15] was 2900 ng·h/mL and the Drug uptake [16] was less than 0.03 µg/mL. It also gave a Drug uptake [17] of 0.1 µg/mL, a Cmax [18] of 2100 ng/mL and a Drug uptake [19] of 1.3 µg/mL. For the same compound, the Drug uptake [20] was 0.9 µg/mL, the Drug uptake [21] was 0.5 µg/mL and the Drug uptake [22] was 1 µg/mL. The Drug uptake [23] was 0.1 µg/mL, the Drug uptake [24] was less than 0.03 µg/mL and the AUC at 24 h [25] was 4500 ng·h/mL. The Drug uptake [26] was less than 0.03 µg/mL, the Drug uptake [27] was 0.1 µg/mL and the Drug uptake [28] was 0.4 µg/mL. For the same compound, the AUC at 24 h [29] was 4700 ng·h/mL, the Drug uptake [30] was 0.7 µg/mL and the Drug uptake [31] was less than 0.03 µg/mL. It also gave a Drug uptake [32] of 1.4 µg/mL, a Drug uptake [33] of 0.1 µg/mL and a half-life [34] of 1 h. It also gave a Drug uptake [35] of 1.2 µg/mL, a Drug uptake [36] of 1.5 µg/mL and a fCmax [37] of 1.4 µg/mL. The Drug uptake [38] was 1 µg/mL and the fAUC [39] was 2800 ng·h/mL.
